# A1 apoptosis 2: A1 inhibitors via caspase activation, primary screen, cell-based, luminescence, HTS, two replicates; MEF A1-2A-BIM cells, caspase-Glo luminescence, 3 h; percent of clofoctol response, DMSO zero; caspase activation, % (no concentration beside the values); 24,000 tested, under 10 active; AID 2465, 2010; in the data active = caspase activation above about 5.9%
#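 Material: A1-2A-BIM-expressing MEF cells. Buffer or medium: RPMI-1640 plus 10% FBS. Incubation: cells settled overnight, compound exposure 3 h at 37 °C, 5% CO2. Signal: Caspase-Glo 3/7 luminescence, 1 h at room temperature.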
# INS-1E ATP HTS: protection of INS-1E cells from cytokine death, primary screen, ATP luminescence, single point | INS-1E cytokine-induced death, 48 h; normalised: neutral wells 0, positive control 100 | protection from cytokine-induced ATP loss, % at 10 µM | 20,000 tested, 0.1% active | AID 488910, 2010;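 active = mean replicate protection from cytokine-induced ATP loss at least 50% and at least 75% of replicates each reaching 50%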
#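 Assay system – rat INS-1E insulinoma cell line · Quantity – 8000 cells per well · Buffer or medium – RPMI without phenol red, 5% FBS · Schedule – 48 h co-treatment, 10 min post-lysis read · Technique – luminescent ATP assay (CellTiter-Glo)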
# T cruzi intra: inhibitors of intracellular Trypanosoma cruzi, primary screen, cell-based, plate reader, single point, set 2. intracellular Trypanosoma cruzi in host cells. activity score (inhibition), % at 5.01 µM. 22,000 tested, 4.9% active; in the data active = activity score above about 55%;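 also: parasites and compound incubated about four days before reading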
# Numbers stand for hits; n = inactive; x = not tested or not shown. This is one part of a sample in which hits are shown more often than they occur.
SMILES,A1 apoptosis 2,INS-1E ATP HTS,T cruzi intra
O=C(O)CCCCCCC(=O)N/N=C/c1cc(Br)cs1,x,n,n
C[C@@H]1CN([C@H](C)CO)C(=O)c2cccc(NC(=O)C3CCCCC3)c2O[C@@H]1CN(C)Cc1ccc(C(=O)Nc2ccccc2N)cc1,n,x,x
C[C@H](CO)N1C[C@H](C)[C@@H](CN(C)Cc2ccccc2)Oc2c(NC(=O)c3ccncc3)cccc2C1=O,x,n,79
C[C@@H]1CN([C@H](C)CO)C(=O)Cc2cc(NS(=O)(=O)c3ccc(F)cc3)ccc2O[C@H]1CN(C)Cc1ccc(Cl)c(Cl)c1,x,n,77
C[C@@H]1CN([C@@H](C)CO)C(=O)Cc2cc(NS(=O)(=O)c3ccc(Cl)cc3)ccc2O[C@@H]1CN(C)Cc1ccc(C(=O)Nc2ccccc2N)cc1,n,x,x
O=C(N/N=C/c1ccc(-n2ccnc2)cc1)c1ccccn1,n,n,n
O=C(N/N=C/c1ccc(I)cc1)c1ccccc1O,n,n,n
Cc1ccc(S(=O)(=O)Nc2ccc3c(c2)CC(=O)N([C@H](C)CO)C[C@H](C)[C@@H](CN(C)Cc2ccc(C(=O)Nc4ccccc4N)cc2)O3)cc1,n,x,x
Cc1ccc(S(=O)(=O)Nc2ccc3c(c2)CC(=O)N([C@@H](C)CO)C[C@H](C)[C@H](CN(C)Cc2ccc(Cl)c(Cl)c2)O3)cc1,x,n,n
C[C@H](CO)N1C[C@H](C)[C@@H](CN(C)Cc2ccc(C(F)(F)F)cc2)Oc2c(NS(=O)(=O)c3ccccc3)cccc2C1=O,x,n,66
Cc1ccc(S(=O)(=O)Nc2ccc3c(c2)CC(=O)N([C@H](C)CO)C[C@@H](C)[C@H](CN(C)Cc2ccc(Cl)c(Cl)c2)O3)cc1,x,n,65
C[C@@H]1CN([C@@H](C)CO)C(=O)c2cccc(NC(=O)Nc3ccccc3)c2O[C@@H]1CN(C)Cc1ccc(Oc2ccccc2)cc1,x,n,n
O=C(N/N=C/c1ccc(OCCO)cc1)c1ccccc1O,n,n,n
Cc1nnc(Sc2ccc(/C=N/NC(=O)c3ccccc3O)o2)n1C,n,n,n
CC(C)=CCC[C@H](C)C/C=N/NC(=O)CCCCCCC(=O)NO,n,x,x
O=C(CCCCCC(=O)Nc1ccccc1O)N/N=C/c1ccc([N+](=O)[O-])s1,n,x,x
O=C(O)CCCCCCC(=O)N/N=C/c1ccc([N+](=O)[O-])s1,n,n,n
C[C@H]1CN([C@@H](C)CO)C(=O)c2cccc(NC(=O)Nc3ccc(F)cc3)c2O[C@@H]1CN(C)Cc1ccc(-c2ccccc2)cc1,n,n,n
Cc1ccc(S(=O)(=O)Nc2ccc3c(c2)CC(=O)N([C@@H](C)CO)C[C@@H](C)[C@@H](CN(C)Cc2ccc(Cl)c(Cl)c2)O3)cc1,n,n,59
Cc1ccccc1/C=N/NC(=O)c1ccccc1O,n,n,n
C[C@@H]1CN([C@H](C)CO)C(=O)Cc2cc(NC(=O)Nc3ccc4c(c3)OCO4)ccc2O[C@@H]1CN(C)Cc1ccccc1,x,n,n
O=C1O[C@H](c2ccccc2)[C@H](c2ccccc2)N2[C@H]1[C@@H](C(=O)O)[C@]1(C(=O)Nc3ccc(C#CC4(O)CCCCCC4)cc31)[C@H]2c1ccc(O)cc1,n,x,x
Cc1ccc(S(=O)(=O)Nc2ccc3c(c2)C(=O)N([C@H](C)CO)C[C@H](C)[C@H](CN(C)Cc2ccc(C(F)(F)F)cc2)OCCCC[C@@H](C)O3)cc1,x,n,66
COc1cc(Br)cc(/C=N/NC(=O)c2ccccc2O)c1O,n,n,79
COC(=O)CCCCCCC(=O)N/N=C/c1cc(Br)cc(Br)c1O,n,n,62
SMILES,A1 apoptosis 2,INS-1E ATP HTS,T cruzi intra
C[C@@H]1CCCCO[C@@H](CN(C)Cc2ccc(C(F)(F)F)cc2)[C@@H](C)CN([C@H](C)CO)C(=O)c2cc(NS(=O)(=O)c3ccc(Cl)cc3)ccc2O1,x,n,63
C[C@@H]1CN([C@H](C)CO)C(=O)c2cccc(NC(=O)Nc3ccc(C(F)(F)F)cc3)c2O[C@@H]1CN(C)Cc1ccc(C(F)(F)F)cc1,n,n,89
C[C@H](CO)N1C[C@H](C)[C@H](CN(C)CC2CC2)Oc2c(NC(=O)c3ccncc3)cccc2C1=O,n,n,n
COc1ccc(S(=O)(=O)Nc2ccc3c(c2)CC(=O)N([C@H](C)CO)C[C@@H](C)[C@@H](CN(C)Cc2ccc(C(F)(F)F)cc2)O3)cc1,n,n,65
C[C@@H]1CN([C@H](C)CO)C(=O)c2cccc(NC(=O)Nc3ccc(C(F)(F)F)cc3)c2O[C@@H]1CN(C)Cc1ccc(Oc2ccccc2)cc1,x,n,79.1
COc1ccc(CN(C)C[C@@H]2Oc3ccc(NS(=O)(=O)c4ccc(OC)cc4)cc3CC(=O)N([C@H](C)CO)C[C@H]2C)cc1,n,n,70
O=C(NN=C1CCCCCC1)c1ccccc1O,x,n,n
C[C@@H]1CN([C@H](C)CO)C(=O)c2cccc(N(C)C)c2O[C@@H]1CN(C)Cc1ccc(C(=O)Nc2ccccc2N)cc1,x,n,n
C[C@H]1CN([C@@H](C)CO)C(=O)c2cccc(NC(=O)C3CCCCC3)c2O[C@H]1CN(C)Cc1ccc(C(=O)Nc2ccccc2N)cc1,x,n,66
COc1ccc(S(=O)(=O)Nc2ccc3c(c2)CC(=O)N([C@@H](C)CO)C[C@@H](C)[C@@H](CN(C)Cc2ccc4c(c2)OCO4)O3)cc1,n,n,n
O=C(CCCCCCC(=O)Nc1ccccc1O)N/N=C/c1cccnc1Br,x,n,n
COc1ccc(-c2cn(CC(=O)N3CCOCC3)nn2)cc1OC,n,x,x
O=C(CCCCCCC(=O)Nc1ccccc1O)N/N=C/c1ccc(OCc2ccccc2)cc1O,n,n,78
C[C@H]1CN([C@@H](C)CO)C(=O)Cc2cc(NS(=O)(=O)c3cccs3)ccc2O[C@@H]1CN(C)S(=O)(=O)c1ccc(F)cc1,x,n,n
C[C@H](CO)N1C[C@H](C)[C@H](CN(C)Cc2ccc(Oc3ccccc3)cc2)Oc2c(NC(=O)Nc3cccc4ccccc34)cccc2C1=O,n,n,66
C[C@H]1CN([C@@H](C)CO)C(=O)c2cccc(NC(=O)C3CC3)c2O[C@H]1CN(C)Cc1ccc(Oc2ccccc2)cc1,x,n,n
C[C@@H]1CN([C@@H](C)CO)C(=O)c2cc(NC(=O)CCC(F)(F)F)ccc2O[C@@H](C)CCCCO[C@H]1CN(C)Cc1ccc(Cl)c(Cl)c1,n,x,x
C[C@@H]1CN([C@H](C)CO)C(=O)c2cccc(N(C)C)c2O[C@H]1CN(C)Cc1ccc(Oc2ccccc2)cc1,n,n,70
C[C@H]1CN([C@@H](C)CO)C(=O)c2cccc(NC(=O)C3CCCCC3)c2O[C@@H]1CN(C)Cc1ccc(Oc2ccccc2)cc1,x,n,67
O=C(N/N=C/c1ccccc1)c1ccccn1,n,n,n
C[C@H]1CN([C@@H](C)CO)C(=O)c2cccc(NS(=O)(=O)c3ccc(F)cc3)c2O[C@@H]1CN(C)Cc1ccc(-c2ccccc2)cc1,n,n,n
COC(=O)CCCCCCC(=O)N/N=C/c1ccccn1,n,n,n
O=C(CCCCCCC(=O)Nc1ccccc1O)N/N=C/c1cccnc1,n,n,n
